Experimental findings from ChEMBL document CHEMBL4000256, “Light-Regulated NO Release as a Novel Strategy To Overcome Doxorubicin Multidrug Resistance” (ACS Med Chem Lett, 2017) are described below.

Series [1] in a line: Induction of NO release in pH 7.4 PBS irradiated with 7 mW/cm2 light at 10 uM after 0.5 hrs in presence of calf thymus DNA by amperometric detection assay. In outline:
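NO release recorded during alternating light (λexc 405 nm) and dark cycles. Solution at 10 μM in PBS (pH 7.4, 10 mM, 3% DMSO), with or without 18 μM ct-DNA.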

Series [2] is described as follows: Stability of the compound in pH 7.4 PBS at 100 uM incubated under dark condition for >0.5 hrs. Particulars: buffer, pH 7.4, 0.5 h. The class given is physicochemical.
A short description of series [3]: Stability of the compound in PBS with 3% DMSO. In kind it is physicochemical. The following applies: buffer.
Series [4] relates to Fibroblast. The series is described as follows: Cytotoxicity against 7 mW/cm'2 irradiated human fibroblasts at 5 uM coadministered with DOX measured after 20 mins by spectrophotometric method. The class given is cell-based. Summed up: (§1)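 Cells (M14 melanoma, human fibroblasts or rat H9c2 cardiomyocytes) kept 20 min at room temperature in PBS under 400 nm light (7 mW/cm2), alone or with 5 μM compound, given alone or with equimolar 5 μM doxorubicin. Damage read as extracellular LDH release. Triplicate measurements, n = 3.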

Series [5] relates to H9c2. Description: Cytotoxicity against 7 mW/cm'2 irradiated rat H9c2 cells at 5 uM coadministered with DOX measured after 20 mins by spectrophotometric method. In kind it is cell-based. Particulars: h9c2, 20 min. In outline: as §1
In series [6] the target is T1, Broad substrate specificity ATP-binding cassette transporter ABCG2 (Homo sapiens, UniProt Q9UNQ0).
T1 sequence (Q9UNQ0 whole entry): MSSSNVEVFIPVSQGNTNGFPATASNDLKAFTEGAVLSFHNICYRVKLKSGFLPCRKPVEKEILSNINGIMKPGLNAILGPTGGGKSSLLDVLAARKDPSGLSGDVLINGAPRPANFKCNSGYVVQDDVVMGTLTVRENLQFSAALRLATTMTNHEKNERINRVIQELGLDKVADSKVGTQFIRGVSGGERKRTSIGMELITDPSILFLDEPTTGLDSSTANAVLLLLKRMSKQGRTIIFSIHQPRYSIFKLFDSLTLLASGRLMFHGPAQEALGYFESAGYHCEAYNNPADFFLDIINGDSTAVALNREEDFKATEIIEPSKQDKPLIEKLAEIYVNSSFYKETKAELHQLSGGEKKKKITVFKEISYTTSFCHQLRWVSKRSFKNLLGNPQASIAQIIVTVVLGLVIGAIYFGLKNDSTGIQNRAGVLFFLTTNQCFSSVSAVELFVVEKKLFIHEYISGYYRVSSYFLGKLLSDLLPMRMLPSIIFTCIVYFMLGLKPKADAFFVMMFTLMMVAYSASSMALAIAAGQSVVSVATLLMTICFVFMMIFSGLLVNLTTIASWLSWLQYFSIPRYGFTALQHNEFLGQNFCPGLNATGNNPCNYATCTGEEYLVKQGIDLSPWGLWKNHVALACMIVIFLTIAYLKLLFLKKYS
The series is described as follows: Inhibition of BCRP in 7 mW/cm'2 irradiated human M14 cells assessed as nitration of tyrosine in BCRP at 5 uM measured after 20 mins in presence of doxorubicin by immunoblotting. Summed up: (§2)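 M14 melanoma cells held 20 min at room temperature in PBS under 400 nm light (7 mW/cm2) with 5 μM compound, alone or with equimolar doxorubicin. Nitrated ABC transporters (Pgp, MRP1, MRP4, BCRP) detected by immunoblot.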
In general terms: Immunoblotting shows a protein as a band on a membrane.

Series [7] deals with T1, Broad substrate specificity ATP-binding cassette transporter ABCG2. The series is described as follows: Inhibition of BCRP in 7 mW/cm'2 irradiated human M14 cells assessed as reduction in ATPase activity at 5 uM measured after 20 mins in presence of doxorubicin by immunoblotting. In outline:
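M14 melanoma cells held 20 min at room temperature in PBS under 400 nm light (7 mW/cm2) with 5 μM compound, alone or with equimolar doxorubicin. Transporter ATPase activity then measured; n = 3.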

Series [8] deals with H9c2. The series is described as follows: Dark toxicity against rat H9c2 cells at 5 uM measured after 20 mins co-incubated with doxorubicin by spectrophotometric method. In kind it is cell-based. The following applies: h9c2, 20 min. In outline: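 Cells (M14 melanoma, human fibroblasts or rat H9c2 cardiomyocytes) kept 20 min at room temperature in PBS in the dark, with 5 μM compound, given alone or with equimolar 5 μM doxorubicin. Cytotoxicity read as extracellular LDH release. Triplicate measurements, n = 3.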

For series [9], the target named is T2, ATP-binding cassette sub-family C member 4 (Homo sapiens, UniProt O15439).
T2 sequence (O15439 whole entry): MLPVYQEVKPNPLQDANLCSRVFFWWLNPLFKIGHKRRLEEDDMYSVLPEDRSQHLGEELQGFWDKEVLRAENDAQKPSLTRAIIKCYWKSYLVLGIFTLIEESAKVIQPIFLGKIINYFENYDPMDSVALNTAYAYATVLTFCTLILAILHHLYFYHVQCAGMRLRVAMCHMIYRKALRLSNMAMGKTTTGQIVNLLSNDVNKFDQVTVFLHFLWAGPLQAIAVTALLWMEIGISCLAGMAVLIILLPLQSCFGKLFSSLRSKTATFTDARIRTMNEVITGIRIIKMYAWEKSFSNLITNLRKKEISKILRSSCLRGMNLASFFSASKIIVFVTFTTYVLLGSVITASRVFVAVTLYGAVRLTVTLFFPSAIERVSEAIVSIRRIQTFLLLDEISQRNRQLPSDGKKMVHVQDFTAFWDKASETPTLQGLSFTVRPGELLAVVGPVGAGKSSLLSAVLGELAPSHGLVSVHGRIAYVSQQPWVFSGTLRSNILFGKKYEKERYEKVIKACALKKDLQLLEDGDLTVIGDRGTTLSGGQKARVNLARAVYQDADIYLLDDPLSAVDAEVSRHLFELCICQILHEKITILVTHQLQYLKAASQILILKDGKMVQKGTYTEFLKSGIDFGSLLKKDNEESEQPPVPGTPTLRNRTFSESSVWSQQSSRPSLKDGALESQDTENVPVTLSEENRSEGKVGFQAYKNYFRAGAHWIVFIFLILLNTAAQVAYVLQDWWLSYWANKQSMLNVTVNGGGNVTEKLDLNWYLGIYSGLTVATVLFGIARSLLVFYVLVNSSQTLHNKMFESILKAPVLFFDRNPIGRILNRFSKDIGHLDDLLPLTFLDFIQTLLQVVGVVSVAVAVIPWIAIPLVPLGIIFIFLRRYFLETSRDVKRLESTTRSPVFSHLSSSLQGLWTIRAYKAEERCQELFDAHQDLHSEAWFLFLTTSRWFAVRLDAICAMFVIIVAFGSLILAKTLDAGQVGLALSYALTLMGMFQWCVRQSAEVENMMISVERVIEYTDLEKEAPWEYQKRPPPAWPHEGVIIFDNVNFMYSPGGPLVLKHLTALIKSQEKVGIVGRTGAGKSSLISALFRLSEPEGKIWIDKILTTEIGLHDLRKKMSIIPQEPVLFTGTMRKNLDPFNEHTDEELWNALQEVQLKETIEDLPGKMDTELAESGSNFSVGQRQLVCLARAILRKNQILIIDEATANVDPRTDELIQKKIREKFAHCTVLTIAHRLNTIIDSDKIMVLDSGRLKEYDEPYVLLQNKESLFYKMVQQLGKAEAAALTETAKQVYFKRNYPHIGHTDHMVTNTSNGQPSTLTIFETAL
The series is described as follows: Inhibition of MRP4 in 7 mW/cm'2 irradiated human M14 cells assessed as nitration of tyrosine in MRP4 at 5 uM measured after 20 mins in presence of doxorubicin by immunoblotting. Summed up: as §2

Calls of active or inactive are those of the source. The rule behind the calls is not given here.

For `COc1cccc2c1C(=O)c1c(O)c3c(c(O)c1C2=O)C[C@@](O)(C(=O)COC(=O)c1ccc(C(=O)NCCCNc2ccc([N+](=O)[O-])c(C(F)(F)F)c2)cc1)C[C@@H]3O[C@H]1C[C@H](N)[C@H](O)[C@H](C)O1.Cl`, in series [1], the outcome was Active. For the same compound, the Stability result in [2] and in [3] was “Stable” throughout.
As to `NCCCNc1ccc([N+](=O)[O-])c(C(F)(F)F)c1`, the Activity result in series [4], in series [5] and in [8] was “Non-Toxic” throughout. The “inhibition (INH)” value in series [6], in series [7] and in series [9] was “Active” in each case.
